Activity, inhibition and fold change (FC) data for 13 compounds are collected here from ChEMBL document CHEMBL1932980, “Structure-activity relationships of 2-amino-3-aroyl-4-[(4-arylpiperazin-1-yl)methyl]thiophenes. Part 2: Probing the influence of diverse substituents at the phenyl of the arylpiperazine moiety on allosteric enhancer activity at the A₁ adenosine receptor” (Bioorg Med Chem, 2012).

Experiment [1] addresses T1, Adenosine receptor A1 (Homo sapiens) (UniProt P30542).
T1 sequence (whole entry): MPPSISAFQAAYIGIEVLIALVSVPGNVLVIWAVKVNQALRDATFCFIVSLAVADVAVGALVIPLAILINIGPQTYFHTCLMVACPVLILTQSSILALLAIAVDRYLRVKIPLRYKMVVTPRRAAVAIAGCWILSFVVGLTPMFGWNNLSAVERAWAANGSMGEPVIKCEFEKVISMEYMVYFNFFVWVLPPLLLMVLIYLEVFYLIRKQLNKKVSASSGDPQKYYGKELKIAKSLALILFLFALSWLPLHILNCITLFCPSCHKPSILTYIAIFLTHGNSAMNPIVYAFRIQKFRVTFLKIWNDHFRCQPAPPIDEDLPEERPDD
Put plainly: Allosteric enhancer activity at recombinant human A1 adenosine receptor expressed in CHO cells assessed as change in forskolin-induced cAMP production at 0.01 uM after 6 mins by radioimmunoassay. It is filed as functional, cell-based. Put shortly:
(§1)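 hA1CHO cells (about 8000 fmol/mg protein) thawed from low-passage stocks, grown in Ham's F-12 with 10% FBS and G-418, then plated 48 h. Test compound at 0.01, 0.1, 1 or 10 µM with CPA (0.05–0.1 nM) for 6 min at 36 °C. Stopped with HCl (final 50 mM). cAMP in acidified extracts measured by radioimmunoassay. Reference enhancer run in each experiment. Four experiments per concentration.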

For experiment [2], the target named is T1, Adenosine receptor A1 (Homo sapiens). The experiment is described as follows: Allosteric enhancer activity at recombinant human A1 adenosine receptor expressed in CHO cells assessed as change in forskolin-induced cAMP production at 0.1 uM after 6 mins by radioimmunoassay. The format is functional, cell-based. Put shortly:
as §1
On the technique in general: cAMP levels reflect the balance of adenylyl cyclase and phosphodiesterase activity.

Experiment [3] has the same target. Put plainly: Allosteric enhancer activity at recombinant human A1 adenosine receptor expressed in CHO cells assessed as change in forskolin-induced cAMP production at 1 uM after 6 mins by radioimmunoassay. The format is functional, cell-based. Put shortly: as §1
Experiment [4] shares this target. The experiment is described as follows: Allosteric enhancer activity at recombinant human A1 adenosine receptor expressed in CHO cells assessed as change in forskolin-induced cAMP production at 10 uM after 6 mins by radioimmunoassay. It is filed as functional, cell-based. Put shortly: as §1
Experiment [5] has the same target. The experiment is described as follows: Displacement of [3H]DPCPX from recombinant human A1 adenosine receptor expressed in CHO cells at 10 uM after 120 mins by scintillation counting. The format is cell-based. The essentials:
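Membranes from hA1CHO cells incubated with 1 nM [3H]DPCPX in 50 mM Tris–HCl pH 7.4 at 25 °C for 120 min. Compound added from a 100-fold DMSO stock, so 1% DMSO final, also present in controls. Bound ligand separated on GF/B filters and counted by scintillation. Result given as % of control specific binding.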
(In general: Loss of bound radioactivity is the signal in a displacement assay; it reports binding, not function.)

Experiment [6] addresses Adenosine receptor A2a (Homo sapiens) (UniProt P29274). The experiment is described as follows: Displacement of [3H]ZM241385 from recombinant human A2A adenosine receptor expressed in CHO cells at 10 uM after 60 mins by scintillation counting. The format is cell-based. Put shortly: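 Membranes from hA2ACHO cells incubated with 1 nM [3H]ZM 241385 in 50 mM Tris–HCl, 10 mM MgCl2, pH 7.4 at 4 °C for 60 min. Compound added from a 100-fold DMSO stock, 1% DMSO final, also in controls. Separated by GF/B filtration and counted by scintillation. Result given as % of control specific binding.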

The target of experiment [7] is T2, Adenosine receptor A3 (Homo sapiens) (UniProt P0DMS8).
T2 sequence (whole entry): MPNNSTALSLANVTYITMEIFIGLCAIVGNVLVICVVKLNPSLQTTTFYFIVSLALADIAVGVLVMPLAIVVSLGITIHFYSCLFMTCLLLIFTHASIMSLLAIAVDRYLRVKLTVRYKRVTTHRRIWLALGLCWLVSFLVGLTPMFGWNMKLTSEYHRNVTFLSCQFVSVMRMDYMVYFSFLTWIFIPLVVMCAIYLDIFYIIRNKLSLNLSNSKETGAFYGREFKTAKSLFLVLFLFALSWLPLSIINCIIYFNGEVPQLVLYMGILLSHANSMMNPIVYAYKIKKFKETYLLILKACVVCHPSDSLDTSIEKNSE
Put plainly: Displacement of [3H]MRE3008F20 from recombinant human A3 adenosine receptor expressed in CHO cells at 10 uM after 120 mins by scintillation counting. It is filed as cell-based. Put shortly:
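Membranes from hA3CHO cells incubated with 2 nM [3H]MRE 3008F20 in 50 mM Tris–HCl, 10 mM MgCl2, 1 mM EDTA, pH 7.4 at 4 °C for 120 min. Compound added from a 100-fold DMSO stock, 1% DMSO final, also in controls. Separated by GF/B filtration and counted by scintillation. Result given as % of control specific binding.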

The target of experiment [8] is T1, Adenosine receptor A1 (Homo sapiens). The experiment is described as follows: Binding affinity to recombinant human A1 adenosine receptor allosteric site expressed in CHO cells assessed as [3H]CCPA Bmax shift at 10 uM after 90 mins relative to control. The format is cell-based. The essentials:
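Saturation binding of [3H]CCPA (0.05–20 nM) to hA1CHO membranes. Membranes pretreated with adenosine deaminase 3 UI/mL for 30 min at 37 °C. Run in triplicate, 90 min at 25 °C, in 50 mM Tris–HCl pH 7.4, with or without test compound at final 10 µM. Nonspecific binding taken with 1 µM R-PIA. Bmax fitted by LIGAND. Shift is the fold of Bmax increase over control.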

The target is the same in experiment [9]. Put plainly: Binding affinity to recombinant human A1 adenosine receptor allosteric site expressed in CHO cells assessed as [3H]DPCPX Bmax shift at 10 uM after 90 mins relative to control. The format is cell-based. Put shortly:
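Saturation binding of [3H]DPCPX (0.05–20 nM) to hA1CHO membranes, run in triplicate, 90 min at 25 °C, in 50 mM Tris–HCl pH 7.4, with or without test compound at final 10 µM. Nonspecific binding taken with 1 µM DPCPX. KD and Bmax fitted by LIGAND. Shift is the fold of Bmax increase over control.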

Experiment [10] shares this target. Put plainly: Binding affinity to recombinant human A1 adenosine receptor allosteric site expressed in CHO cells assessed as potentiation of CCPA-induced [3H]DPCPX displacement at 10 uM after 90 mins relative to control. The format is cell-based. Put shortly: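 Competition of CCPA (0.01 nM–1 µM) against 1 nM [3H]DPCPX on hA1CHO membranes, run in triplicate, 90 min at 25 °C, in 50 mM Tris–HCl pH 7.4, with or without test compound at 10 µM. Nonspecific binding taken with 1 µM DPCPX. Ki by Cheng–Prusoff. Shift = Ki(CCPA)/Ki(CCPA + 10 µM compound).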

Sequence of Adenosine receptor A2a (Homo sapiens) (P29274 whole entry): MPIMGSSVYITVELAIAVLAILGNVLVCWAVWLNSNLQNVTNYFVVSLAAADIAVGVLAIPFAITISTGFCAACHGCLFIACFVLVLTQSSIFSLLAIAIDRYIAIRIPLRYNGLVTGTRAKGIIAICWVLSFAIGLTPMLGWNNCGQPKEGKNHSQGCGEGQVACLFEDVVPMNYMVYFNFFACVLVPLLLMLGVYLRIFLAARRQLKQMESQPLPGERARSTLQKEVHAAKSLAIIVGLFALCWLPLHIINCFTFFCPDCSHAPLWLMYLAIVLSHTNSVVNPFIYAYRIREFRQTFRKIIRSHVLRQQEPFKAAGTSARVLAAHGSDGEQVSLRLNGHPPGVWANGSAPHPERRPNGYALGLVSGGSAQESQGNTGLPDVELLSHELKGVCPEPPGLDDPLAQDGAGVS

With `COc1ccc(N2CCN(Cc3csc(N)c3C(=O)c3ccc(Cl)cc3)CC2)cc1`, the Activity in experiment [1] is -1.2%; in [2], 0%; in experiment [3] it was -15%; in [4], -52%. The inhibition in experiment [5], in experiment [6] and in experiment [7] was 0% throughout. Moreover, the fold change (FC) in [8] is 3.3; in [9] it was 0.9; in experiment [10], 2.8.
As for `Nc1scc(CN2CCN(c3ccccc3Cl)CC2)c1C(=O)c1ccc(Cl)cc1`, the Activity in experiment [1] is -2.1%; in experiment [2] it was 2%; in experiment [3], -5.2%; in experiment [4] it was -18%. Moreover, the inhibition in [5] was 2%; in experiment [6], 1%; in experiment [7], 0%. For the same compound, the fold change (FC) in experiment [8] stood at 1.2; in experiment [9], 0.9; in [10], 1.4.
Take `Nc1scc(CN2CCN(CC(=O)c3ccc(Cl)cc3)CC2)c1C(=O)c1ccc(Cl)cc1`: the Activity in experiment [1] was -5%; in experiment [2], 1%; in experiment [3], -25%; in [4], -62%. Besides, the inhibition in experiment [5] is 0%; in experiment [6], 1%; in experiment [7] it was 0%. The fold change (FC) stood at 1.4 in [8], 0.9 in experiment [9] and 1.4 in [10].
Take `Cc1sc(N)c(C(=O)c2cccc(C(F)(F)F)c2)c1C`: the Activity in experiment [1] is -8%; in experiment [2] it was -3.4%; in [3], -31%; in experiment [4], -57%. For the same compound, the inhibition in experiment [5] and in experiment [6] was 0% throughout. For the same compound, the fold change (FC) in experiment [8] came out at 1.3; in experiment [9], 1; in [10], 1.7.
Turning to `Nc1scc(CN2CCN(c3cccnc3)CC2)c1C(=O)c1ccc(Cl)cc1`, the Activity in experiment [1] was 3.2%; in experiment [2], 3.4%; in experiment [3], -2.7%; in experiment [4], -23%. Moreover, the inhibition in experiment [5], in experiment [6] and in experiment [7] was 0% in each case. For the same compound, the fold change (FC) worked out at 1.3 in experiment [8], 0.9 in experiment [9] and 1.4 in experiment [10].
Regarding `Nc1scc(CN2CCN(c3ccc(F)cc3F)CC2)c1C(=O)c1ccc(Cl)cc1`, the Activity is 0% in experiment [1], -17% in [2], -66% in experiment [3] and -82% in experiment [4]. Besides, the values for the inhibition in experiment [5], in experiment [6] and in experiment [7] were 1%, 0% and 0%, respectively. For the same compound, the fold change (FC) in [8] was 6.1; in experiment [9], 1; in [10] it was 4.8.
Take `Nc1scc(CN2CCN(c3cccc(C(F)(F)F)c3)CC2)c1C(=O)c1ccc(Cl)cc1`: the Activity is -8.2% in experiment [1], -30% in [2], -72% in experiment [3] and -80% in experiment [4]. The inhibition in [5] amounted to 0%; in experiment [6] it was 3%; in [7], 0%. The results for the fold change (FC) in experiment [8], in experiment [9] and in experiment [10] were 5.3, 1 and 4.3, respectively.
Take `Nc1scc(CN2CCN(c3ccc(OC(F)(F)F)cc3)CC2)c1C(=O)c1ccc(Cl)cc1`: the Activity in experiment [1] was 0%; in experiment [2], -13%; in experiment [3], -51%; in [4], -74%. Further, the inhibition amounted to 0% in experiment [5], 0% in experiment [6] and 1% in experiment [7]. For the same compound, the fold change (FC) is 6.8 in [8], 1.1 in [9] and 5.3 in experiment [10].
Consider `Nc1scc(CN2CCN(c3c(F)cccc3F)CC2)c1C(=O)c1cccc(C(F)(F)F)c1`, for which the Activity in [1] was found to be 2.1%; in experiment [2] it was 1.3%; in experiment [3] it was 1.3%; in experiment [4], 4%. For the same compound, the inhibition in [5], in experiment [6] and in experiment [7] was 0% each time. For the same compound, the fold change (FC) in experiment [8] turned out to be 1.1; in experiment [9], 0.9; in experiment [10] it was 1.2.
In the case of `Nc1scc(CN2CCN(c3ccccc3F)CC2)c1C(=O)c1ccc(Cl)cc1`, the Activity was 2.1% in [1], -1% in experiment [2], -9.2% in experiment [3] and -15% in [4]. For the same compound, the inhibition in experiment [5] worked out at 4%; in [6], 0%; in experiment [7] it was 0%. Also, the results for the fold change (FC) in [8], in [9] and in [10] were 1.1, 1 and 1.4, respectively.
`Nc1scc(CN2CCN(C3CCCC3)CC2)c1C(=O)c1ccc(Cl)cc1`: the Activity in experiment [1] was 9.1%; in experiment [2], 2.1%; in experiment [3], 10%; in experiment [4] it was -30%. In addition, the inhibition in experiment [5] amounted to 0%; in experiment [6], 3%; in [7] it was 3%. For the same compound, the fold change (FC) in experiment [8] amounted to 1.1; in [9], 0.9; in experiment [10], 1.3.
For `Nc1scc(CN2CCN(c3cc(Cl)ccc3Cl)CC2)c1C(=O)c1ccc(Cl)cc1`, the Activity in [1] is 13%; in [2], -6.2%; in [3] it was -42%; in experiment [4], -62%. The results for the inhibition in experiment [5], in [6] and in experiment [7] were 0%, 0% and 1%, respectively. For the same compound, the fold change (FC) in experiment [8] is 3.2; in experiment [9], 0.9; in experiment [10] it was 2.8.
With `Nc1scc(CN2CCN(c3ccccc3C(F)(F)F)CC2)c1C(=O)c1ccc(Cl)cc1`, the Activity is 0% in experiment [1], -7.5% in experiment [2], -39% in [3] and -60% in experiment [4]. For the same compound, the inhibition in experiment [5], in experiment [6] and in experiment [7] was 0% throughout. For the same compound, the fold change (FC) turned out to be 4.4 in experiment [8], 1 in [9] and 3.6 in [10].

For orientation: inhibition means the change of the read-out against control, counted positive when it falls.
